Legend:
Hepatitis C virus = assay: Antiviral activity against Hepatitis C virus genotype 1b Con1 after 4 days by cell-based replicon assay; format: functional, organism-based, Hepacivirus hominis; settings: isolate Con1, 96 h
[1] = Inhibition of Hepatitis C virus genotype 1a H77 recombinant NS3/4A protease expressed in Escherichia coli BL21 (DE3) cell using Ac-Asp-Glu-Asp(EDANS)-Glu-Glu-Abu[C(O)-O]-Ala-Ser-Lys(DABCYL)-NH2 as substrate by FRET assay; design: species or system Hepatitis C virus (isolate H77)
[2] = AUC in intraduodenally dosed Sprague-Dawley rat plasma measured over 4 hrs by LC/MS/MS analysis; format: ADME, organism-based; design: time < 4 hr, route intraduodenal; settings: Sprague-Dawley, plasma
How it was run: (§1)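 Abbreviated rat screen: surgically prepared rats were dosed intraduodenally. Plasma was sampled over 4 h, and liver was collected at the 4 h end point. Plasma was precipitated with two volumes of ACN plus internal standard. Liver was weighed and homogenized in 2 volumes of 20% Hanks buffered salt solution/80% ACN. Both were quantified by LC/MS/MS.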

[3] = Cytotoxicity against human HuH7 cells; format: cell-based; settings: Huh-7 cells
Liver = assay: Drug uptake in intraduodenally dosed Sprague-Dawley rat liver measured per gm of tissue over 4 hrs by LC/MS/MS analysis; format: ADME, organism-based; settings: in vivo, other; how it was run: as §1

C=C[C@@H]1C[C@]1(NC(=O)[C@@H]1C[C@@H](Oc2cc(-c3ccccc3)nc3cc(OC)ccc23)CN1C(=O)[C@@H](NC(=O)OC(C)(C)C)C(C)(C)C)C(=O)NS(C)(=O)=O
EC50 (Hepatitis C virus): 600 nM
IC50 [1]: 36 nM

C=C[C@@H]1C[C@]1(NC(=O)[C@@H]1C[C@@H](Oc2ncnc3cc(OC)ccc23)CN1C(=O)[C@@H](NC(=O)OC(C)(C)C)C(C)(C)C)C(=O)NS(=O)(=O)C1CC1
AUC at 4 h [2]: 0.11 µM·h
EC50 (Hepatitis C virus): 18 nM
IC50 [1]: 2 nM
CC50 [3]: > 100 µM
Drug uptake (Liver): 2319 ng

C=C[C@@H]1C[C@]1(NC(=O)[C@@H]1C[C@@H](Oc2cncc3cc(OC)ccc23)CN1C(=O)[C@@H](NC(=O)OC(C)(C)C)C(C)(C)C)C(=O)NS(=O)(=O)C1CC1
AUC at 4 h [2]: 0.38 µM·h
EC50 (Hepatitis C virus): 42 nM
IC50 [1]: 2 nM
CC50 [3]: > 100 µM
Drug uptake (Liver): 1205 ng

C=C[C@@H]1C[C@]1(NC(=O)[C@@H]1C[C@@H](Oc2nccc3c(N4CCOCC4)cccc23)CN1C(=O)[C@@H](NC(=O)OC(C)(C)C)C(C)(C)C)C(=O)NS(=O)(=O)C1CC1
EC50 (Hepatitis C virus): 966 nM
IC50 [1]: 96 nM
CC50 [3]: > 100 µM

C=C[C@@H]1C[C@]1(NC(=O)[C@@H]1C[C@H](Oc2nccc3cc(OC)ccc23)CN1C(=O)[C@@H](NC(=O)OC(C)(C)C)C(C)(C)C)C(=O)NS(=O)(=O)C1CC1
AUC at 4 h [2]: 0.25 µM·h
IC50 [1]: 5000 nM
Drug uptake (Liver): 3058 ng

C=C[C@@H]1C[C@]1(NC(=O)[C@@H]1C[C@@H](Oc2cc(-c3ccccc3)nc3cc(OC)ccc23)CN1C(=O)[C@@H](NC(=O)OC)C(C)(C)C)C(=O)NS(=O)(=O)C1CC1
AUC at 4 h [2]: 0.009 µM·h
EC50 (Hepatitis C virus): 32 nM
IC50 [1]: 1 nM
Drug uptake (Liver): 156 ng

C=C[C@@H]1C[C@]1(NC(=O)[C@@H]1C[C@@H](Oc2nccc3cc(OCC)ccc23)CN1C(=O)[C@@H](NC(=O)OC(C)(C)C)C(C)(C)C)C(=O)NS(=O)(=O)C1CC1
AUC at 4 h [2]: 1.83 µM·h
EC50 (Hepatitis C virus): 12 nM
IC50 [1]: 3 nM
CC50 [3]: 74 µM
Drug uptake (Liver): 14630 ng

C=C[C@@H]1C[C@]1(NC(=O)[C@@H]1C[C@@H](Oc2cc(-c3ccccc3)nc3cc(OC)ccc23)CN1C(=O)[C@@H](NC(=O)OC(C)(C)C)C(C)(C)C)C(=O)NS(=O)(=O)C1CCCCC1
EC50 (Hepatitis C virus): 210 nM
IC50 [1]: 149 nM

C=C[C@@H]1C[C@]1(NC(=O)[C@@H]1C[C@@H](Oc2nccc3ccc(C)cc23)CN1C(=O)[C@@H](NC(=O)OC(C)(C)C)C(C)(C)C)C(=O)NS(=O)(=O)C1CC1
EC50 (Hepatitis C virus): 100 nM
IC50 [1]: 7 nM
CC50 [3]: 86 µM

C=C[C@@H]1C[C@]1(NC(=O)[C@@H]1C[C@@H](Oc2nccc3cc(O)ccc23)CN1C(=O)[C@@H](NC(=O)OC(C)(C)C)C(C)(C)C)C(=O)NS(=O)(=O)C1CC1
EC50 (Hepatitis C virus): 67 nM
IC50 [1]: 3 nM
CC50 [3]: > 100 µM

C=C[C@@H]1C[C@]1(NC(=O)[C@@H]1C[C@@H](Oc2cc(-c3ccccc3)nc3cc(OC)ccc23)CN1C(=O)[C@@H](NC(=O)OC(C)(C)C)C(C)(C)C)C(=O)NS(=O)(=O)C(C)C
EC50 (Hepatitis C virus): 97 nM
IC50 [1]: 19 nM

C=C[C@@H]1C[C@]1(NC(=O)[C@@H]1C[C@@H](Oc2ccncc2)CN1C(=O)[C@@H](NC(=O)OC(C)(C)C)C(C)(C)C)C(=O)NS(=O)(=O)C1CC1
EC50 (Hepatitis C virus): 25000 nM
IC50 [1]: 84 nM

C=C[C@@H]1C[C@]1(NC(=O)[C@@H]1C[C@@H](Oc2cc(-c3ccccc3)nc3cc(OC)ccc23)CN1C(=O)[C@@H](NC(=O)OC(C)(C)C)C(C)(C)C)C(=O)NS(=O)(=O)c1ccccc1
EC50 (Hepatitis C virus): 20 nM
IC50 [1]: 8 nM

C=C[C@@H]1C[C@]1(NC(=O)[C@@H]1C[C@@H](Oc2nccc3cc(C(C)(C)C)ccc23)CN1C(=O)[C@@H](NC(=O)OC(C)(C)C)C(C)(C)C)C(=O)NS(=O)(=O)C1CC1
EC50 (Hepatitis C virus): 209 nM
IC50 [1]: 31 nM
CC50 [3]: 15 µM

COc1ccc2c(O[C@@H]3C[C@@H](C(=O)NC4(C(=O)NS(=O)(=O)C5CC5)CC4)N(C(=O)[C@@H](NC(=O)OC(C)(C)C)C(C)(C)C)C3)cc(-c3ccccc3)nc2c1
EC50 (Hepatitis C virus): 437 nM
IC50 [1]: 12 nM

C=C[C@@H]1C[C@]1(NC(=O)[C@@H]1C[C@@H](Oc2ccnc3cc(OC)ccc23)CN1C(=O)[C@@H](NC(=O)OC(C)(C)C)C(C)(C)C)C(=O)NS(=O)(=O)C1CC1
AUC at 4 h [2]: 0.015 µM·h
EC50 (Hepatitis C virus): 26 nM
IC50 [1]: 5 nM
Drug uptake (Liver): 620 ng

C=C[C@@H]1C[C@]1(NC(=O)[C@@H]1C[C@@H](Oc2nc(-c3ccccc3)cc3ccccc23)CN1C(=O)[C@@H](NC(=O)OC(C)(C)C)C(C)(C)C)C(=O)NS(=O)(=O)C1CC1
EC50 (Hepatitis C virus): 9 nM
IC50 [1]: 3 nM
CC50 [3]: 12 µM

C=C[C@@H]1C[C@]1(NC(=O)[C@@H]1C[C@@H](Oc2nccc3cc(C(=O)N(C)C)ccc23)CN1C(=O)[C@@H](NC(=O)OC(C)(C)C)C(C)(C)C)C(=O)NS(=O)(=O)C1CC1
EC50 (Hepatitis C virus): 11000 nM
IC50 [1]: 476 nM
CC50 [3]: > 100 µM

C=C[C@@H]1C[C@]1(NC(=O)[C@@H]1C[C@@H](Oc2nccc3c(F)cccc23)CN1C(=O)[C@@H](NC(=O)OC(C)(C)C)C(C)(C)C)C(=O)NS(=O)(=O)C1CC1
EC50 (Hepatitis C virus): 94 nM
IC50 [1]: 55 nM
CC50 [3]: > 100 µM

C=C[C@@H]1C[C@]1(NC(=O)[C@@H]1C[C@@H](Oc2nccc3cc(C#N)ccc23)CN1C(=O)[C@@H](NC(=O)OC(C)(C)C)C(C)(C)C)C(=O)NS(=O)(=O)C1CC1
EC50 (Hepatitis C virus): 586 nM
IC50 [1]: 4 nM
CC50 [3]: > 100 µM

C=C[C@@H]1C[C@]1(NC(=O)[C@@H]1C[C@@H](Oc2cc(-c3ccccc3)nc3cc(OC)ccc23)CN1C(=O)[C@@H](N)C(C)(C)C)C(=O)NS(=O)(=O)C1CC1
EC50 (Hepatitis C virus): 860 nM
IC50 [1]: 30 nM

C=C[C@@H]1C[C@]1(NC(=O)[C@@H]1C[C@@H](Oc2nccc3cc(C)ccc23)CN1C(=O)[C@@H](NC(=O)OC(C)(C)C)C(C)(C)C)C(=O)NS(=O)(=O)C1CC1
EC50 (Hepatitis C virus): 100 nM
IC50 [1]: 4 nM
CC50 [3]: 92 µM

C=C[C@@H]1C[C@]1(NC(=O)[C@@H]1C[C@@H](Oc2ccnc(-c3ccccc3)c2)CN1C(=O)[C@@H](NC(=O)OC(C)(C)C)C(C)(C)C)C(=O)NS(=O)(=O)C1CC1
EC50 (Hepatitis C virus): 267 nM
IC50 [1]: 10 nM
Drug uptake (Liver): 319 ng

C=C[C@@H]1C[C@]1(NC(=O)[C@@H]1C[C@@H](Oc2nccc3cc(-n4cccn4)ccc23)CN1C(=O)[C@@H](NC(=O)OC(C)(C)C)C(C)(C)C)C(=O)NS(=O)(=O)C1CC1
EC50 (Hepatitis C virus): 64 nM
IC50 [1]: 4 nM
CC50 [3]: 94 µM

C=C[C@@H]1C[C@]1(NC(=O)[C@@H]1C[C@@H](Oc2ncc(Cl)c3ccccc23)CN1C(=O)[C@@H](NC(=O)OC(C)(C)C)C(C)(C)C)C(=O)NS(=O)(=O)C1CC1
EC50 (Hepatitis C virus): 41 nM
IC50 [1]: 8 nM
CC50 [3]: 45 µM

C=C[C@@H]1C[C@]1(NC(=O)[C@@H]1C[C@@H](Oc2cc(-c3ccccc3)nc3cc(OC)ccc23)CN1C(=O)CNC(=O)OC(C)(C)C)C(=O)NS(=O)(=O)C1CC1
EC50 (Hepatitis C virus): 893 nM
IC50 [1]: 16 nM

C=C[C@@H]1C[C@]1(NC(=O)[C@@H]1C[C@@H](Oc2nccc3cc(Cl)ccc23)CN1C(=O)[C@@H](NC(=O)OC(C)(C)C)C(C)(C)C)C(=O)NS(=O)(=O)C1CC1
EC50 (Hepatitis C virus): 833 nM
IC50 [1]: 36 nM
CC50 [3]: 44 µM

C=C[C@@H]1C[C@]1(NC(=O)[C@@H]1C[C@@H](Oc2cc(-c3ccccc3)nc3cc(OC)ccc23)CN1C(=O)[C@@H](NC(=O)OC(C)(C)C)C(C)(C)C)C(=O)NS(=O)(=O)C1CCC1
EC50 (Hepatitis C virus): 29 nM
IC50 [1]: 7 nM

C=C[C@@H]1C[C@]1(NC(=O)[C@@H]1C[C@@H](Oc2ccc3ccccc3n2)CN1C(=O)[C@@H](NC(=O)OC(C)(C)C)C(C)(C)C)C(=O)NS(=O)(=O)C1CC1
AUC at 4 h [2]: 0.279 µM·h
EC50 (Hepatitis C virus): 268 nM
IC50 [1]: 23 nM
Drug uptake (Liver): 52094 ng

C=C[C@@H]1C[C@]1(NC(=O)[C@@H]1C[C@@H](Oc2nccc3cccc(C)c23)CN1C(=O)[C@@H](NC(=O)OC(C)(C)C)C(C)(C)C)C(=O)NS(=O)(=O)C1CC1
EC50 (Hepatitis C virus): 500 nM
IC50 [1]: 149 nM
CC50 [3]: > 100 µM

C=C[C@@H]1C[C@]1(NC(=O)[C@@H]1C[C@@H](Oc2cc(-c3ccccc3)nc3cc(OC)ccc23)CN1C(=O)[C@@H](NC(=O)OC(C)(C)C)C(C)(C)C)C(=O)NS(=O)(=O)C1CCCC1
EC50 (Hepatitis C virus): 170 nM
IC50 [1]: 71 nM

C=C[C@@H]1C[C@]1(NC(=O)[C@@H]1C[C@@H](Oc2cc(-c3ccccc3)nc3cc(OC)ccc23)CN1C(=O)[C@@H](NC(=O)OC(C)(C)C)C(C)(C)C)C(=O)NS(=O)(=O)CC
EC50 (Hepatitis C virus): 133 nM
IC50 [1]: 6 nM
